ASAP1 inh – ASAP1 ArfGAP inhibition. AID 624377. inhibition, % at 16.5 µM. ASAP1-stimulated ARF1 GTP hydrolysis, GDP FP detection. actives 0.19% (n = 360,000); in the data active = inhibition above about 25%;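 also: 0% = vehicle with enzyme and substrate and 100% = no enzyme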
Target sequence (Q9ULH1 325-724 limits assumed): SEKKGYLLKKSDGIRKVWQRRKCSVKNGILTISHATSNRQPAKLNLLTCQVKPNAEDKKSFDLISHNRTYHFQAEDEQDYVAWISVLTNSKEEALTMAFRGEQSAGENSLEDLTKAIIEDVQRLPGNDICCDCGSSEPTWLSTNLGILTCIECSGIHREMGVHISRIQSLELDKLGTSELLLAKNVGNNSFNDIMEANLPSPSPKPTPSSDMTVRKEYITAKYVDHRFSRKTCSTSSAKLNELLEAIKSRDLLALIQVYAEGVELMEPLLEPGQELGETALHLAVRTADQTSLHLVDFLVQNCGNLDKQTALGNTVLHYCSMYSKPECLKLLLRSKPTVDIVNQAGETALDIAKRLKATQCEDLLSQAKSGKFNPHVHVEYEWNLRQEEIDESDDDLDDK
PAFAH2 FP inh – inhibitors of human PAFAH2. Q99487. recombinant PAFAH2, FP-rhodamine activity probe, fluorescence polarization. inhibition, % at 3.39 µM. actives 0.99% (n = 340,000);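 active = inhibition above the mean over all tested compounds plus 3 SD, cut at about 30% in these data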;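 also: inhibitors block probe labeling of enzyme so polarization drops; 0% = enzyme with DMSO and 100% = wells lacking PAFAH2 protein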
PAFAH1B2 FP inh – PAFAH1B2 (human) inhibition. recombinant PAFAH1B2, FP-rhodamine activity probe, fluorescence polarization. inhibition, % at 3.39 µM. actives 1.2% (n = 340,000). AID 492953;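 active = inhibition above the mean of all tested compounds plus 3 SD, cut at about 24% in these data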;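 also: 0% = enzyme with DMSO and 100% = wells lacking PAFAH1B2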
pPAFAH FP inh – pPAFAH (human) enzyme inhibition; inhibition, % at 3.39 µM; actives 1.5% (n = 330,000); recombinant pPAFAH, FP-rhodamine probe fluorescence polarization; Q13093;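 active = inhibition above the mean inhibition across the screen plus 3 SD, cut at about 25% in these data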;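 also: inhibitors block binding of the rhodamine activity-based probe so polarization drops; 0% = enzyme with DMSO and 100% = wells lacking pPAFAH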
PAFAH1B3 inh – blocks human PAF acetylhydrolase 1B catalytic subunit 3; AID 492972; actives 0.28% (n = 340,000); Q15102; inhibition, % at 3.39 µM; recombinant PAFAH1B3, FP-rhodamine probe, fluorescence polarization;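 active = inhibition above the screen-wide average of all tested compounds plus 3 SD, cut at about 25% in these data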;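 also: 0% = enzyme with DMSO only and 100% = wells lacking PAFAH1B3 protein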
Target sequence (Q15102 whole entry, looked up): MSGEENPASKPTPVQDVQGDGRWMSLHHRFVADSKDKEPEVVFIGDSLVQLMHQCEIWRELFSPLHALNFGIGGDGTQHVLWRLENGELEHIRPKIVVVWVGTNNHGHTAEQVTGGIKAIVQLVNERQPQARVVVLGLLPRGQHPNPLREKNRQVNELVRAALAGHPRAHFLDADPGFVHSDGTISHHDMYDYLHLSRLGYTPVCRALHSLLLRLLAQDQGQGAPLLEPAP
ARFGAP1 inhibitor – inhibits rat ARF GTPase activating protein 1; Arfgap1-stimulated ARF1 GTP hydrolysis, GDP FP detection; inhibition, % at 16.5 µM; actives 0.26% (n = 360,000); AID 651572;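 active = inhibition above a per-plate limit, mean inhibition of low control wells plus 3 SD, cut at about 25% in these data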;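 also: 0% = DMSO wells with enzyme and 100% = wells lacking Arfgap1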
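System: truncated rat Arfgap1 GAP domain / Benchmarks: high control wells lacking Arfgap1, low control full reaction with DMSO / Times: compound-enzyme preincubation 20 min, reaction 120 min, detection 60 min, 25 °C / Repeats: one replicate per compound / Also added: human ARF1(Δ1-17)-GTP substrate / Measured by: Tracer-displacement fluorescence polarization with EDTA stop, 620/688 nm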
Active calls of the source: *; x = no result given. Compounds with a hit are over-represented: about 2.7% of the library has one in this group of screens.

SMILES | ASAP1 inh | PAFAH2 FP inh | PAFAH1B2 FP inh | pPAFAH FP inh | PAFAH1B3 inh | ARFGAP1 inhibitor
Cc1[nH]nc(-c2ccc(O)cc2O)c1Oc1ccccc1 | 7 | 1 | 27* | 2 | 5 | 18
Cc1ccccc1S(=O)(=O)N1CCCc2nc(-c3ccc(F)cc3)ccc21 | -12 | x | x | x | x | -2
O=C(CNS(=O)(=O)c1ccc(Br)s1)N1CCN(c2ncccn2)CC1 | 5 | 12 | 25* | x | 4 | 4
Cc1ccc(SCC(=O)OCC(=O)NCc2cccs2)cc1 | 11 | 3 | 28* | 24 | 5 | -3
CCC(=O)Nc1ccc(S(=O)(=O)Nc2cccc(C)c2)cc1OC | -17 | 7 | 2 | 30* | 10 | -4
COc1ccc2[nH]c(=O)c(CN(Cc3ccco3)C(=O)c3ccccc3)cc2c1 | -12 | 2 | 2 | 2 | 5 | 2
C=CCC[C@H](Cc1ccc(F)cc1)C(=O)O[C@H](CNC(=O)[C@@H](CC=C)CC(=O)N(CCO)Cc1ccccc1)c1ccccc1 | -5 | 6 | 27* | 19 | 5 | 18
CCN(CC)c1ccc(NC(=O)COC(=O)Cc2ccsc2)cc1 | 1 | 1 | 2 | x | -1 | 9
COC(=O)C1=C(C)N(C)C(=NCc2ccc3c(c2)OCO3)NC1c1ccc(Cl)cc1 (stereo not given) | 3 | x | x | x | x | -4
NC1=CC(=O)C(=O)c2ccccc21 | 5 | 7 | 6 | x | 12 | -1
O=[N+]([O-])c1ccc(N=Nc2ccc(O)cc2O)cc1 | -11 | 8 | -2 | 4 | 6 | 0
CCCCOc1ccc(CNC(=O)NS(=O)(=O)c2ccc(OCC(C)C)cc2)cc1 | 7 | -1 | 59* | 2 | 3 | -4
Cc1ccc(NC(=O)COC(=O)CCc2c[nH]c(=O)[nH]2)cc1 | 7 | 11 | 3 | -5 | 4 | -3
COc1cc(C=O)ccc1OCCOCCOc1ccc(Cl)cc1 | 6 | 2 | 2 | 2 | 2 | 1
Nc1c(C(=O)NC2CCCC2)c2nc3ccccc3nc2n1/N=C/c1ccco1 | x | 1 | 0 | 6 | 10 | x
O=C(COC(=O)c1ccc([N+](=O)[O-])s1)Nc1ccc(Cl)cn1 | 3 | 22 | 11 | 20 | 24 | 0
O=C(O)c1cccc(S(=O)(=O)Nc2cc(Cl)ccc2Cl)c1 | -10 | 1 | 24* | 6 | 8 | 1
COc1ccc(-c2cc(C)no2)cc1S(=O)(=O)Nc1cccc(C)c1 | 0 | 0 | -1 | 30* | 6 | 7
CC(NC(=O)c1ccccc1NS(=O)(=O)c1ccc(CCC(=O)O)cc1)c1ccccc1 (stereo not given) | -7 | 2 | 28* | 3 | 6 | 2
CNS(=O)(=O)c1cccc(C(=O)OCC(=O)C23CC4CC(CC(C4)C2)C3)c1 | -5 | 46* | 30* | 6 | 1 | -4
Cc1nnc(SCC(=O)N2CCN(S(=O)(=O)c3ccc(Cl)cc3)CC2)[nH]c1=O | -1 | 4 | 30* | -6 | 3 | 5
CCCCOc1ccc(S(=O)(=O)NC(=O)NCc2ccc(OCCC)cc2)cc1 | -14 | 5 | 42* | 8 | 3 | -4
O=C(COC(=O)/C=C/c1ccc(Cl)cc1)NC(=O)NCc1ccccc1 | -18 | -18 | -8 | -7 | -7 | 9
CC(C)C[C@@H]1COc2cc(N3CCCC3)ccc2S(=O)(=O)N1 | -2 | x | x | x | x | 3
O=C(O)c1cc(NS(=O)(=O)c2ccc(F)cc2)cc(NS(=O)(=O)c2ccc(F)cc2)c1 | 5 | 32* | 42* | 15 | 5 | 11
SMILES | ASAP1 inh | PAFAH2 FP inh | PAFAH1B2 FP inh | pPAFAH FP inh | PAFAH1B3 inh | ARFGAP1 inhibitor
O=C1CCCC2=C1[C@@]1(O[C@H]3C=CC=CN23)C(=O)N(c2ccccc2)c2ccccc21 | -8 | x | x | x | x | 6
O=C(N/N=C/c1ccc(N2CCOCC2)cc1)c1ccc(NS(=O)(=O)c2cccs2)cc1 | -4 | 0 | 0 | 7 | 2 | 7
O=C(COC(=O)c1cccs1)c1ccccc1 | -2 | 34* | 4 | 9 | 14 | 3
C=CCN1C(=O)/C(=C2/Sc3ccccc3N2CC)SC1=S | 1 | 1 | 3 | 11 | 1 | -8
O=C(C[C@H]1C/C=C\C[C@@H](Cc2ccc(F)cc2)C(=O)OC[C@H]2CCCN2C1=O)N[C@H](CO)Cc1ccccc1 | 2 | 7 | 28* | -6 | -6 | -7
Cc1nn(-c2ccccc2)c2c1CC(=O)Nc1ccccc1-2 | -10 | -4 | 31* | x | 15 | 6
O=C(NCCN1CCOCC1)c1ccc(/C=C2\Sc3ccccc3N(Cc3ccccc3F)C2=O)cc1 | -7 | -8 | -1 | 33* | 2 | 11
COc1ccc(CCC(=O)Nc2c(-c3ccc(N(C)C)cc3)[nH][nH]c2=O)cc1 | 49* | x | x | x | x | -3
Nc1[nH]c(C(=O)c2ccccc2)c(-c2ccccc2)c1C(=O)NCCc1c[nH]c2ccccc12 | 9 | x | x | x | x | 5
Cc1ccc(C)c(S(=O)(=O)NC(C)CCc2ccccc2)c1 (stereo not given) | -3 | 9 | 29* | -5 | 3 | 9
COc1ccc(NS(=O)(=O)c2ccc(N3CCCC3)c(NC(=S)Nc3cccc(S(=O)(=O)N(C)C)c3)c2)cc1 | x | x | x | 33* | x | x
C[C@@H]1CN([C@@H](C)CO)C(=O)CCCn2cc(nn2)CO[C@H]1CN(C)C(=O)Nc1cccc(C(F)(F)F)c1 | 5 | x | x | x | x | -8
CCCCCCN1C[C@H](n2cc(C3CC3)nn2)[C@@H](O)C[C@@H]1c1ccc(Cl)cc1 | 11 | x | x | x | x | -9
Cc1ccc(OCCC(=O)OCC(=O)NCCc2ccccc2)cc1 | 4 | 5 | 11 | 24 | 3 | 11
O=C(CSCc1ccc(F)cc1)NCc1ccco1 | 7 | -5 | 5 | -3 | 5 | -10
CC(=O)Nc1cccc(-c2cc(-c3c(Cl)cccc3Cl)no2)c1 | 4 | -2 | 0 | 28* | -2 | 3
O=C(NC(=S)NNC(=O)c1ccccc1O)c1cccnc1 | -4 | 60* | 19 | 16 | 26* | -7
CCCn1nc(NS(=O)(=O)c2cccc3nonc23)c2cc3cccc(C)c3nc21 | 15 | 13 | 10 | 29* | 3 | -3
Cc1ccc(-c2nc3ccsc3c(=O)o2)cc1 | -4 | 66* | -1 | 2 | 11 | 0
NCCCC[C@H]1NC(=O)[C@H](CCC(=O)O)NC(=O)c2cc([N+](=O)[O-])cc(I)c2OCC[C@@H](C(N)=O)NC1=O | x | x | x | 33* | x | x
CCOc1ccc(S(=O)(=O)N2CCCCC2)cc1NC(=O)CN1C(=O)NC(C)(c2ccc(C)cc2)C1=O (stereo not given) | x | 6 | 1 | 27* | 2 | x
Cc1[nH]nc2c1C(c1ccc(Cl)cc1)C(C#N)=C(N)O2 (stereo not given) | -9 | -3 | 28* | 4 | 8 | 8
COC(=O)[C@@]12C[C@@H](CC(=O)N3CCC(c4ccccc4)CC3)C(=O)N(Cc3ccc4c(c3)OCO4)C1=CCC(C)(C)C2 | -4 | x | x | x | x | -2
O=S(=O)(c1ccccc1)N1CCC(=NO)CC1 | 5 | 10 | 8 | -1 | 10 | -14
